Active and inactive are the calls of the source.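 How the source made its calls, unless noted: active means fluorescence slope higher than the sample average by over 3 SD (cut at about -0.22 in these data, passing the limit was not always enough); inactive means the rest.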
Legend:
[1] = inhibitors of TNFa-induced NFkB p65 translocation, primary screen, imaging, HUVEC, MLSMR starter and 10KST1 sets (AID 438;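 active means inhibition above 20% together with a positive visual image hit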;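 further: compound added about 3h40 before a 20 min TNFalpha stimulation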;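 on inhibition: signal is the nuclear over cytoplasmic p65 intensity ratio per well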); details: HUVEC TNFa-induced p65 nuclear translocation; cell count: measured here: nuclei count (cytotoxicity indicator), at 2.08 µM; inhibition: at 2 µM, stronger effect = higher value, 0% TNFa-plus-vehicle, 100% no-TNFa wells
[2] = reduction of polyQ htt aggregates in cells – imaging, exon1htt(103Q)mCFP cells, high-content imaging, primary screen (AID 483;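 active means visual image review flags a hit and inhibition of aggregation exceeds 20%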;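 further: compound exposure lasted 3 days before fixation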;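 on nuclei count: percent of the per-plate median nuclei count of sample wells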); details: exon1htt(103Q)mCFP cell line, aggregate imaging, at 2 µM; inhibition of aggregation: stronger effect = higher value; nuclei count: measured here: cell count, toxicity
[3] = endothelial E-selectin expression blockers – imaging, HUVEC, immunofluorescence, MLSMR starter and 10KST1 sets, primary screen (AID 487;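 active means visually confirmed hit in the image check and inhibition above 20%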;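 on inhibition: signal is fraction of cell area covered by stained E-selectin grains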;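 on nuclei count: 100% = median nuclei count of all wells on the same plate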); details: HUVEC TNFalpha-induced E-selectin immunofluorescence imaging, at 2 µM; inhibition: stronger effect = higher value; nuclei count: measured here: cell number, toxicity
[4] = target: Voltage-gated potassium channel subunit beta-2 (Rattus norvegicus) (UniProt P62483); test: inhibitors of rat Kvbeta2 reductase activity – biochemical, NADPH fluorescence, primary screen (AID 622); details: recombinant KvBeta, 4-cyanobenzaldehyde reduction, at 10 µM, stronger effect = higher value;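 further: slope of raw intensity against log time taken from 70 to 1610 s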
Sequence of Voltage-gated potassium channel subunit beta-2 (Rattus norvegicus) (P62483 whole entry, looked up): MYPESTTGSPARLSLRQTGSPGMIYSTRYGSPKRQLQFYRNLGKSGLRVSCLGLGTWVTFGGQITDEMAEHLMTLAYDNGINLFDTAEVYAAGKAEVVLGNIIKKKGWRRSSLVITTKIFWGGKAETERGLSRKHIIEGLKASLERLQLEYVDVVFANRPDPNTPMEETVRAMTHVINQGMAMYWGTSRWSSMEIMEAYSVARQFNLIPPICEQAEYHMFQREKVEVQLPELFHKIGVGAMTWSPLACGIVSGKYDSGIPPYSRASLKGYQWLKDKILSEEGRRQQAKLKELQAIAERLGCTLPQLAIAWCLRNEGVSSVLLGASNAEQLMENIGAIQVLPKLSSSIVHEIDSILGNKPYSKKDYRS

[5] = target: Voltage-gated potassium channel subunit beta-2 (Rattus norvegicus) (UniProt P62483); test: enhancers of rat Kvbeta2 NADPH turnover – biochemical, NADPH fluorescence, primary screen (AID 623;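 active means NADPH fluorescence slope more negative than the mean of all samples by about 3 SD, 99.7% confidence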;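 further: fluorescence intensity change per second fitted from 20 to 320 s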); details: Recombinant KvBeta, NADPH fluorescence decrease slope, 10 min; at 10 µM; stronger effect = lower value
[6] = target: Muscarinic acetylcholine receptor M4 (Homo sapiens) (UniProt P08173); test: M4-linked GIRK flux change, two-sided – cell-based, HEK293 M4/GIRK, thallium flux, BTC-AM, M4 allosteric agonist project, primary screen (AID 625;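 active means fluorescence slope after compound addition differing from the mean of all tested samples at 99.7% confidence, mostly higher but some lower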;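 further: thallium influx through GIRK channels coupled to M4 in HEK293 cells with BTC-AM dye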); details: at 10 µM, actives lie on both sides
Sequence of Muscarinic acetylcholine receptor M4 (Homo sapiens) (P08173 whole entry, looked up): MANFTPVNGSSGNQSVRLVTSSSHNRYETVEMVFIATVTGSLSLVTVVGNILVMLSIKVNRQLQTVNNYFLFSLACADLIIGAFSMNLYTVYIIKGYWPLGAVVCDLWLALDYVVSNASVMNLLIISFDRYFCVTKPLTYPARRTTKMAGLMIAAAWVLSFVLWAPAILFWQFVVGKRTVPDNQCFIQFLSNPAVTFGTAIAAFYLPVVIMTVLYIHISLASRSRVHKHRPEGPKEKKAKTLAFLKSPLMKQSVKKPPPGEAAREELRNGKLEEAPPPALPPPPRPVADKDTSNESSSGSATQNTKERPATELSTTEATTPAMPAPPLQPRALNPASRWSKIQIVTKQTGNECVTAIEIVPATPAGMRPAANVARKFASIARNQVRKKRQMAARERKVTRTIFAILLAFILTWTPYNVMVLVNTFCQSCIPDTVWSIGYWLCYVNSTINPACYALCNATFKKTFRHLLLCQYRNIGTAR
Procedure, shortened: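 Material – HEK293 cells with M4 receptor and GIRK channels · Buffer or medium – pH 7.3 thallium assay buffer · Doses – one dose, 10 µM final · Timing – cells overnight at 37 °C, BTC-AM loading 1 h, reads 2 min total · Measured by – kinetic fluorescence with BTC-AM dye · Controls – carbachol and DMSO controls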

[7] = blockers of RIG-like receptor reporter activation – cell-based, Sendai virus stimulus, luciferase, 10K MLSCN set, TLR/RLR signaling modifier project, primary screen (AID 602276;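 active means inhibition at or above 50% at 10 µM; inactive means inhibition below 50%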;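 further: firefly luciferase from ISG56 promoter only with Renilla not read in this screen; 0% = Sendai virus plus DMSO and 100% = medium plus DMSO without virus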); details: HEK293 RL24 IRF3 luciferase reporter, at 10 µM, stronger effect = higher value
[8] = TLR3 IRF3 reporter activation blockers – cell-based, poly I:C stimulus, luciferase, 10K MLSCN set, primary screen (AID 602277;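 active means inhibition of the reporter signal at or above 50%; inactive means inhibition below 50%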); details: HEK293-TLR3 RL24 IRF3 luciferase reporter, at 10 µM, stronger effect = higher value

Row | SMILES | cell count [1] | inhibition [1] | inhibition of aggregation [2] | nuclei count [2] [%] | inhibition [3] | nuclei count [3] [%] | fluorescence slope [4] | NADPH fluorescence slope [5] | fluorescence slope [6] | inhibition [7] | inhibition [8]
1 | CCCNC(=O)c1c(N)n(-c2cc(OC)cc(OC)c2)c2nc3ccccc3nc12 | 587 | -7% (inactive) | 3% (inactive) | 93.7 | -89.1% (inactive) | 135 | -0.367 (inactive) | 2.2e-05 (inactive) | 0.00602 (inactive) | 8.54% (inactive) | -6.79% (inactive)
2 | Cc1noc(NS(=O)(=O)c2ccc(N3C(=O)c4ccccc4C3=O)cc2)c1C | 754 | -11.1% (inactive) | 6.1% (inactive) | 104 | -0.4% (inactive) | 93.6 | -0.533 (inactive) | -3.7e-05 (inactive) | 0.00521 (inactive) | 6.19% (inactive) | 25.2% (inactive)
3 | O=c1[nH]c2ccccc2nc1NCCN1CCOCC1 | 404 | -26.6% (inactive) | -31.4% (inactive) | 98.9 | -80.4% (inactive) | 134 | -0.553 (inactive) | -6.2e-05 (inactive) | 0.00364 (inactive) | 8.81% (inactive) | 1.66% (inactive)
4 | O=C1CC(Cc2ccccc2)C(=O)N1CCc1ccc2c(c1)OCO2 (centres undefined) | 480 | 3.5% (inactive) | -0.2% (inactive) | 110 | -145% (inactive) | 127 | -0.579 (inactive) | -1.8e-05 (inactive) | 0.00603 (inactive) | -0.603% (inactive) | 9.62% (inactive)
5 | CCOc1ccccc1C(=O)NCCCn1ccnc1 | 469 | 5.5% (inactive) | 6.9% (inactive) | 96.2 | -89.5% (inactive) | 121 | -0.576 (inactive) | -6.1e-05 (inactive) | 0.00757 (inactive) | 11.4% (inactive) | 8.04% (inactive)
6 | CCOCCCNS(=O)(=O)c1ccc2c(c1)oc(=O)n2CC(=O)OCC | 454 | -6.6% (inactive) | 24.3% (inactive) | 119 | -7.8% (inactive) | 82.5 | -0.444 (inactive) | 3.2e-05 (inactive) | 0.00606 (inactive) | 12.8% (inactive) | 23.6% (inactive)
7 | CC(=O)c1cccc(NC(=O)N2C3CCC2CC(O)(c2cccnc2)C3)c1 (centres undefined) | 602 | 9.7% (inactive) | -21.4% (inactive) | 104 | -27.6% (inactive) | 106 | -0.259 (inactive) | 3.9e-06 (inactive) | 0.0059 (inactive) | -7.02% (inactive) | 16.5% (inactive)
8 | CCOC(=O)c1cc2c(=O)n3cccc(C)c3nc2n(Cc2ccco2)c1=NC(=O)c1cccnc1 | 791 | -1.1% (inactive) | 1.7% (inactive) | 108 | -59.3% (inactive) | 112 | -0.439 (inactive) | -2e-05 (inactive) | 0.00326 (inactive) | 8% (inactive) | -0.151% (inactive)
9 | CC(C)C(=O)Nc1cccc(NC(=O)c2cccnc2)c1 | 311 | 7.2% (inactive) | -20.9% (inactive) | 95.6 | -167% (inactive) | 104 | -0.611 (inactive) | 7.6e-06 (inactive) | 0.00325 (inactive) | -7.88% (inactive) | -11.4% (inactive)
10 | O=C(O)CCc1ccc(-c2cccs2)n1CCC(=O)O | 828 | -2.7% (inactive) | -3.1% (inactive) | 95.6 | -43% (inactive) | 116 | -0.55 (inactive) | -5.2e-05 (inactive) | 0.00465 (inactive) | 14.7% (inactive) | 20.5% (inactive)
11 | C/C(=C(\C#N)C(=O)NCCCN1CCOCC1)N(C)C | 475 | -11.2% (inactive) | 20.1% (inactive) | 75.2 | -96.7% (inactive) | 115 | -0.581 (inactive) | -1.9e-05 (inactive) | 0.0035 (inactive) | 1.58% (inactive) | -2.64% (inactive)
12 | COCC(=O)N(Cc1ccccc1)c1ccccn1 | 354 | 4.9% (inactive) | 1.6% (inactive) | 94.8 | -58.3% (inactive) | 153 | -0.599 (inactive) | -4.6e-05 (inactive) | 0.00609 (inactive) | 11.8% (inactive) | 14.7% (inactive)
13 | Cn1cccc1-c1cc(C(=O)O)[nH]n1 | 825 | -8.7% (inactive) | 7.8% (inactive) | 56.8 | -57.9% (inactive) | 139 | -0.465 (inactive) | -0.000188 (inactive) | 0.00382 (inactive) | 15.5% (inactive) | 15.9% (inactive)
14 | CC(=O)c1cc(C#N)c(SCC(=O)OC(C)C)nc1C | 464 | -5.3% (inactive) | -14.7% (inactive) | 118 | -22.4% (inactive) | 121 | -0.26 (inactive) | -2.7e-05 (inactive) | 0.00594 (inactive) | 9.07% (inactive) | -11% (inactive)

From PubChem BioAssay
